From ChEMBL document CHEMBL2157871, “Identification of a novel and orally available benzimidazole derivative as an NPY Y5 receptor antagonist with in vivo efficacy” (Bioorg Med Chem Lett, 2012)

Assays:
Cytochrome P450 2D6 = Cytochrome P450 2D6 (Homo sapiens, UniProt P10635); experiment: Inhibition of CYP2D6; assay type: ADME
[1] = Metabolic stability in rat liver microsomes assessed as compound remaining after 30 mins; assay type: ADME, Microsome; settings: read-out: Stability
Method in brief: (§1)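 Human or rat liver microsomes incubated with compound for 30 min. Result given as percent of parent compound remaining.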

[2] = Kinetic solubility of the compound in 1%DMSO at pH 6.8; assay type: physicochemical; settings: read-out: Kinetic_solubility
Method in brief: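 Kinetic solubility measured at pH 6.8 from a 1% DMSO solution.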

[3] = Metabolic stability in human liver microsomes assessed as compound remaining after 30 mins; assay type: ADME, Microsome; settings: read-out: Stability; method in brief: as §1
[4] = target: T1, Neuropeptide Y receptor type 5 (Mus musculus, UniProt O70342); experiment: Displacement of [125I]PYY from mouse NPY Y5 receptor
T1 sequence (O70342 whole entry): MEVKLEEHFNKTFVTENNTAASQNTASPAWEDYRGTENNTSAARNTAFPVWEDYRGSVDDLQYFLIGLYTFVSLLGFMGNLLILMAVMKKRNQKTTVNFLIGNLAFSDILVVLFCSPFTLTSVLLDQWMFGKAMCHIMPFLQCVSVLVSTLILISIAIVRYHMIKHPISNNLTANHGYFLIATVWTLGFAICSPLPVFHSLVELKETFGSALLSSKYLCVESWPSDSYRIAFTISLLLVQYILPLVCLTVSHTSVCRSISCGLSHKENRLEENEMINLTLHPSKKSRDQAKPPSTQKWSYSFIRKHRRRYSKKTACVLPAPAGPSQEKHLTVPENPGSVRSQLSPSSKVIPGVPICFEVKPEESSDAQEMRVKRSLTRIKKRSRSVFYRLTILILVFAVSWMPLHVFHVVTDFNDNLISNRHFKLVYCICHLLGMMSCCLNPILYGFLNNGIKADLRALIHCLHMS
Method in brief: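 Competition binding at mouse NPY Y5 receptors with 125I-PYY as ligand. IC50 is the concentration giving 50% inhibition of total specific binding, taken as the mean of two or more independent assays.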

Cytochrome P450 2C9 = Cytochrome P450 2C9 (Homo sapiens, UniProt P11712); experiment: Inhibition of CYP2C9; assay type: ADME
Cytochrome P450 1A2 = target: T2, Cytochrome P450 1A2 (Homo sapiens, UniProt P05177); experiment: Inhibition of CYP1A2; assay type: ADME
T2 sequence (P05177 whole entry): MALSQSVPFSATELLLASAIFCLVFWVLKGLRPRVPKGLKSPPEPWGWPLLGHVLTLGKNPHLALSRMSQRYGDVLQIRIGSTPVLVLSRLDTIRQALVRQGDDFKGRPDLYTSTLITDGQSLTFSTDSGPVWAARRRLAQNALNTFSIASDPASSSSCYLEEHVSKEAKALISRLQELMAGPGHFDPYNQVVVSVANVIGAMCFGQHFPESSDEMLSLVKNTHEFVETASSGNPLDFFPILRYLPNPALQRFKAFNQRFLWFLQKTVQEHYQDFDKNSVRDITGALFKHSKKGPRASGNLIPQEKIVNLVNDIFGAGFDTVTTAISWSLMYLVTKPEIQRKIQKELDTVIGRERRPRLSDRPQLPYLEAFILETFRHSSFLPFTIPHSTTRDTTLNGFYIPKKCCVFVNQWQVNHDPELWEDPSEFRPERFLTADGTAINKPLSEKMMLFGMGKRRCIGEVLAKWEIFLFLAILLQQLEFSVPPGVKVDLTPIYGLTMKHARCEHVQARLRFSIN

Cytochrome P450 3A4 = Cytochrome P450 3A4 (Homo sapiens, UniProt P08684); experiment: Inhibition of CYP3A4; assay type: ADME
Cytochrome P450 2C19 = Cytochrome P450 2C19 (Homo sapiens, UniProt P33261); experiment: Inhibition of CYP2C19; assay type: ADME
Mus musculus [5] = experiment: Antiobesity activity in DIO mouse assessed as decrease in [cPP(1 to 7),NPY(19 to 23),Ala(31),Alb(32),Gln(34)]-induced food intake at 12.5 mg/kg, po administered 1 hr prior to [cPP(1 to 7),NPY(19 to 23),Ala(31),Alb(32),Gln(34)]-induction measured at 4 hrs relative to vehicle-treated control; assay type: functional; parameters: scale not given: the % may be the effect or the level left
Method in brief: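 Diet-induced obese mice dosed orally at 12.5 mg/kg 1 h before icv injection of a Y5-selective agonist (0.1 nmol). Cumulative food intake recorded over the following 4 h.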

Mus musculus [6] = experiment: Antiobesity activity in DIO mouse assessed as decrease in [cPP(1 to 7),NPY(19 to 23),Ala(31),Alb(32),Gln(34)]-induced food intake at 12.5 mg/kg, po administered 1 hr prior to [cPP(1 to 7),NPY(19 to 23),Ala(31),Alb(32),Gln(34)]-induction measured at 2 hrs relative to vehicle-treated control; assay type: functional; parameters: scale not given: the % may be the effect or the level left

Chain of Cytochrome P450 2D6 (P10635 whole entry): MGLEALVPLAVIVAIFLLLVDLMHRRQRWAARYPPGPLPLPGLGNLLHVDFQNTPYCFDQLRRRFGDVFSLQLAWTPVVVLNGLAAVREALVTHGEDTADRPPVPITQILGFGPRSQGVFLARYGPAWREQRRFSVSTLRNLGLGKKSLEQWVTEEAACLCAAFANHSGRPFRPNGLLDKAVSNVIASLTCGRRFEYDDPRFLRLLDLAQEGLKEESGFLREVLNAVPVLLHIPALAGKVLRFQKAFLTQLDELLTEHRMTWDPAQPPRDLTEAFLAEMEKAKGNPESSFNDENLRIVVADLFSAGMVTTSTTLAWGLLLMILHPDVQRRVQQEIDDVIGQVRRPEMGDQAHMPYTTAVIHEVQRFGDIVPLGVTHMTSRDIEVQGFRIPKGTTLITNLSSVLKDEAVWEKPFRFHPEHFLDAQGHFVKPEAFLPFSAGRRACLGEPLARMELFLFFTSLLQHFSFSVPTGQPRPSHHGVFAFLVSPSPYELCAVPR
Chain of Cytochrome P450 2C19 (P33261 whole entry): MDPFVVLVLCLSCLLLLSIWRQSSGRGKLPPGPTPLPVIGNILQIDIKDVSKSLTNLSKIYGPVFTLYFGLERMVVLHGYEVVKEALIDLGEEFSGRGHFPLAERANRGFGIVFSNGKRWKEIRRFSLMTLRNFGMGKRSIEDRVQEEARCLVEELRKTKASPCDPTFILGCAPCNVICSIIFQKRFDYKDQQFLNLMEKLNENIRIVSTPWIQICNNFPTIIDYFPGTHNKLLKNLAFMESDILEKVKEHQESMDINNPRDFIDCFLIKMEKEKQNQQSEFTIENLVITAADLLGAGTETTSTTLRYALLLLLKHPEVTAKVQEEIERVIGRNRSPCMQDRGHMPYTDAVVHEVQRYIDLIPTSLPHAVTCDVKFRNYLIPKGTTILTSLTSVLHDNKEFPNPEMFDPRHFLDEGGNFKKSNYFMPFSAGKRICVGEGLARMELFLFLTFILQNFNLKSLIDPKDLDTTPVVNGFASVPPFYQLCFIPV
Chain of Cytochrome P450 3A4 (P08684 whole entry): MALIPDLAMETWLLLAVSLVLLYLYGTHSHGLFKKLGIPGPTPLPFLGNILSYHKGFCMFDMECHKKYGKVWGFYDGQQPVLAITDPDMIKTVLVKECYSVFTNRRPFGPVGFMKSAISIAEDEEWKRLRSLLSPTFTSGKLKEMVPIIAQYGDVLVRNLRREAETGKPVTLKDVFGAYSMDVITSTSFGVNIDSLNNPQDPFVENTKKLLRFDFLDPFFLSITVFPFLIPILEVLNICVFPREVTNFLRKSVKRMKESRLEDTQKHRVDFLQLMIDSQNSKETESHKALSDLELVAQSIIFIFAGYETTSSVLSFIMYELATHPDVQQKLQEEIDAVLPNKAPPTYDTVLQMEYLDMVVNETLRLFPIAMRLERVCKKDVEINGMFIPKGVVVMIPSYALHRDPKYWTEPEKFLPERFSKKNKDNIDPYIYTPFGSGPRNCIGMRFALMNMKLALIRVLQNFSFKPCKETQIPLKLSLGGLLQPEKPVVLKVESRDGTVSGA
Chain of Cytochrome P450 2C9 (P11712 whole entry): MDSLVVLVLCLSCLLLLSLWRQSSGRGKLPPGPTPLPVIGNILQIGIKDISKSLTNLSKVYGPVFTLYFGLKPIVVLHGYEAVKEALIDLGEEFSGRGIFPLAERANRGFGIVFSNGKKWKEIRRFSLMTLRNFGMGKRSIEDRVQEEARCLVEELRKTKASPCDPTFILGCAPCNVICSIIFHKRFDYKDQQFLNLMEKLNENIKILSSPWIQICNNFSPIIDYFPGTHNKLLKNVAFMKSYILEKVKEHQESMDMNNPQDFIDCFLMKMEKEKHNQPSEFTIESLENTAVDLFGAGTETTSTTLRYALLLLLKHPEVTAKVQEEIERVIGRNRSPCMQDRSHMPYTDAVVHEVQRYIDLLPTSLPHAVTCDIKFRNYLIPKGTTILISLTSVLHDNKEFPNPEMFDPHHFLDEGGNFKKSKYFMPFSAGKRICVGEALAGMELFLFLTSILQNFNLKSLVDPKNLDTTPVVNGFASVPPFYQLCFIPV

Structure (SMILES)	INH (Cytochrome P450 2D6)	remaining at 0.5 h [1]	solubility kinetic [2]	remaining at 0.5 h [3]	IC50 [4]	INH (Cytochrome P450 2C9)	INH (Cytochrome P450 1A2)	INH (Cytochrome P450 3A4)	INH (Cytochrome P450 2C19)	Activity (Mus musculus [5])	Activity (Mus musculus [6])
CC(C)(C(F)(F)F)S(=O)(=O)c1ccc2nc(N3CCOC(c4ccccc4)C3)[nH]c2c1 (configuration not stated)	18 µM	37.8%	11.6 µM	60.2%	1.43 nM	11 µM	18 µM	8.2 µM	17 µM	–	–
CCS(=O)(=O)c1ccc2nc(N3CCOC(c4ccccc4)C3)[nH]c2c1 (configuration not stated)	> 20 µM	76.1%	> 50 µM	89%	0.43 nM	> 20 µM	> 20 µM	> 20 µM	> 20 µM	42.7%	56%
CC(C)S(=O)(=O)c1ccc2nc(N3CCOC(c4ccccc4)C3)[nH]c2c1 (configuration not stated)	> 20 µM	49.5%	> 50 µM	87%	1.33 nM	> 20 µM	15 µM	16 µM	19 µM	–	–
CCCS(=O)(=O)c1ccc2nc(C3CCC(=O)N(c4ccccc4)C3)[nH]c2c1 (configuration not stated)	> 20 µM	62%	> 50 µM	81.1%	193 nM	> 20 µM	> 20 µM	> 20 µM	> 20 µM	–	–
CCS(=O)(=O)c1ccc2[nH]c(N3CCOC(c4ccc(OC)cc4)C3)nc2c1 (configuration not stated)	> 20 µM	48%	> 50 µM	81%	3.03 nM	> 20 µM	> 20 µM	> 20 µM	> 20 µM	–	–
CCS(=O)(=O)c1ccc2[nH]c(N3CCOC(c4ccc(Cl)cc4)C3)nc2c1 (configuration not stated)	18 µM	87.2%	38.1 µM	94.6%	0.85 nM	> 20 µM	9.2 µM	13 µM	9.1 µM	–	–
CCCS(=O)(=O)c1ccc2nc(N3CCOC(c4ccccc4)C3)[nH]c2c1 (configuration not stated)	> 20 µM	45.9%	> 50 µM	77.9%	0.6 nM	> 20 µM	> 20 µM	> 20 µM	19 µM	–	–
CC(C)(C)S(=O)(=O)N[C@H]1CC[C@H](C(=O)Nc2ccc(C(F)(F)F)cn2)CC1 [VELNEPERIT]	–	–	1.6 µg/mL	–	4.6 nM	–	–	–	–	–	–
O=S(=O)(c1ccc2nc(N3CCOC(c4ccccc4)C3)[nH]c2c1)C(F)(F)F (configuration not stated)	5.5 µM	67.9%	3.7 µM	81.7%	0.73 nM	4.5 µM	17 µM	2.3 µM	1.7 µM	–	–
CCS(=O)(=O)c1ccc2[nH]c(N3CCO[C@H](c4ccccc4)C3)nc2c1	–	–	–	–	–	–	–	–	–	71%	67.2%
CCS(=O)(=O)c1ccc2[nH]c(N3CCOC(c4ccc(C)cc4)C3)nc2c1 (configuration not stated)	> 20 µM	34%	21.6 µM	87.8%	0.8 nM	> 20 µM	> 20 µM	> 20 µM	17 µM	–	–
CCCS(=O)(=O)c1ccc2[nH]c(C3CCOC(c4ccccc4)C3)nc2c1 (mixture of isomers)	> 20 µM	74%	> 50 µM	65%	17.2 nM	> 20 µM	> 20 µM	> 20 µM	20 µM	–	–
CCCS(=O)(=O)c1ccc2[nH]c(N3CCNC(c4ccccc4)C3)nc2c1 (configuration not stated)	> 20 µM	44%	> 50 µM	64.4%	6.82 nM	> 20 µM	> 20 µM	> 20 µM	> 20 µM	–	–
CCCS(=O)(=O)c1ccc2[nH]c(N3CCC(c4ccccc4)C3)nc2c1 (configuration not stated)	> 20 µM	19.2%	15.4 µM	74.9%	1.01 nM	17 µM	> 20 µM	14 µM	> 20 µM	–	–
CCCS(=O)(=O)c1ccc2[nH]c(C3CN(c4ccccc4)CCO3)nc2c1 (configuration not stated)	> 20 µM	7.5%	> 50 µM	66.1%	15.9 nM	> 20 µM	> 20 µM	> 20 µM	> 20 µM	–	–
CCS(=O)(=O)c1ccc2[nH]c(N3CCOC(c4ccc(F)cc4)C3)nc2c1 (configuration not stated)	> 20 µM	87.1%	> 50 µM	92.4%	1.05 nM	> 20 µM	> 20 µM	> 20 µM	> 20 µM	–	–
CC(C)(C)S(=O)(=O)c1ccc2[nH]c(N3CCOC(c4ccccc4)C3)nc2c1 (configuration not stated)	> 20 µM	56.4%	10.7 µM	78.5%	4.27 nM	> 20 µM	> 20 µM	14 µM	> 20 µM	–	–
O=S(=O)(CC(F)(F)F)c1ccc2[nH]c(N3CCOC(c4ccccc4)C3)nc2c1 (configuration not stated)	> 20 µM	63.5%	> 50 µM	85%	0.21 nM	> 20 µM	> 20 µM	15 µM	> 20 µM	–	–
CC(C)CS(=O)(=O)c1ccc2[nH]c(N3CCOC(c4ccccc4)C3)nc2c1 (configuration not stated)	> 20 µM	2.4%	43.2 µM	55.1%	0.28 nM	17 µM	> 20 µM	9.3 µM	> 20 µM	–	–
CCCS(=O)(=O)c1ccc2nc(N3CCCC(c4ccccc4)C3)[nH]c2c1 (configuration not stated)	13 µM	2.2%	19.1 µM	45.2%	0.29 nM	9.4 µM	> 20 µM	6.9 µM	12 µM	–	–
CCCS(=O)(=O)c1ccc2nc(N3CCN(C)C(c4ccccc4)C3)[nH]c2c1 (configuration not stated)	> 20 µM	21.1%	> 50 µM	21.9%	4.99 nM	> 20 µM	> 20 µM	> 20 µM	> 20 µM	–	–
